Test results: publication PMC12398596 (Nature Communications, 2025)

Tests used:
[1] = test system: BV2 cells; assay: Degradation of FITC-Aβ42 forms in BV2 cells; format: cell-based, mouse; settings: for degradation of intracellular FITC-Aβ42: 0.5 μM FITC-Aβ42 forms, 180 min then washed
[2] = test system: BV2 cells; assay: Colocalization of P2CSKn-pretreated sFITC-Aβ42 with LysoTracker Red in BV2 cells; format: cell-based, mouse; settings: chloroquine 10 μM, 1 h pretreatment
[3] = test system: Msr1 mRNA in BV2 cells; assay: Msr1 mRNA in BV2 cells, rt-qPCR; format: cell-based, mouse; settings: for expression of Msr1 mRNA, TLR agonists (in words): LPS 1.0 μg/mL, Pam2CSK4 1.0 μM, zymosan A 50 μg/mL, flagellin 200 nM
[4] = test system: Marco mRNA in BV2 cells; assay: Marco mRNA in BV2 cells, rt-qPCR; format: cell-based, mouse; settings: for expression of Marco mRNA, TLR agonists (in words): LPS 1.0 μg/mL, Pam2CSK4 1.0 μM, flagellin 200 nM
[5] = test system: fFITC-Aβ42; assay: LSCM re-assembly of fFITC-Aβ42 plaques; format: biochemical; settings: fFITC-Aβ42 5.0 μM, compound 25 μM, PBS
[6] = molecular target: T1, fAβ42 (Homo sapiens, UniProt P05067); assay: PICUP-Western blot of fAβ42, antibody 4G8; format: biochemical; settings: fAβ42 20 μM, 37 °C, P2CSKn result at 0.5 eq. (10 μM)
[7] = test system: sAβ42; assay: Dynamic light scattering, sAβ42 with compounds; format: physicochemical; settings: PBS; for shift of sAβ42 particle size to single range around 100 nm: sAβ42 + compound
[8] = test system: NLRP3; assay: NLRP3 protein in BV2 cells, Western blot; format: cell-based, mouse; settings: 1.0 μM, 12 h
[9] = test system: BV2 cells; assay: Treat & wash phagocytosis of fFITC-Aβ42 in BV2 cells; format: cell-based, mouse
[10] = test system: MARCO; assay: MARCO protein in BV2 cells, Western blot; format: cell-based, mouse; settings: P2CSKn or Pam2CSK4 1.0 μM, 12 h
[11] = test system: BV2 cells; assay: Normal vs treat & wash phagocytosis of sFITC-Aβ42 in BV2 cells; format: cell-based, mouse; settings: mean ± SD, n = 3
[12] = test system: Iba1; assay: Local cortex injection, Iba1, APP/PS1 mice; format: in vivo, APP/PS1 transgenic mice; settings: 13-month-old APP/PS1, cortex, 100 μM 300 nL, 5 d, mean ± SD
Outline: (§1)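 13-month APP/PS1 mice (C57BL/6 background) under sodium pentobarbital (50 mg/kg) received a unilateral stereotaxic cortical injection (AP +1.0, ML ±1.0, DV −1.0) of compound or reference (100 μM, 300 nL saline, with Hoechst 33342) at 50 nL/min. Perfusion-fixed (PBS, 4% PFA) at 2 or 5 days and sections immunostained. Ratio = signal at injection zone (>80% max dye) over adjacent zone (>200 μm away, <10% dye); 50 μm around needle track excluded.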

[13] = test system: BV2 cells; assay: Phagocytosis of fFITC-Aβ42 in BV2 cells, flow cytometry; format: cell-based, mouse; settings: fFITC-Aβ42 0.5 μM, 8 eq., 180 min, mean ± SD, n = 3
[14] = test system: BV2 cells; assay: Phagocytosis of sFITC-Aβ42 in BV2 cells, flow cytometry; format: cell-based, mouse; settings: sFITC-Aβ42 0.5 μM, 2 eq., 180 min, mean ± SD, n = 3
[15] = test system: sAβ42; assay: Tyndall effect of sAβ42 with compounds; format: physicochemical; settings: PBS; for Tyndall effect of sAβ42 on addition of compound: imaged immediately after mixing; for Tyndall effect of compound itself (self-aggregation): compound alone
[16] = test system: MSR1; assay: MSR1 protein in BV2 cells, Western blot; format: cell-based, mouse; settings: P2CSKn or Pam2CSK4 1.0 μM, 12 h
[17] = test system: Aβ plaque; assay: Local cortex injection, Aβ plaque by Thioflavin S, APP/PS1 mice; format: in vivo, APP/PS1 transgenic mice; settings: 13-month-old APP/PS1, cortex, 100 μM 300 nL, 5 d, mean ± SD
Outline: as §1

[18] = test system: Aβ plaque; assay: Local cortex injection, Aβ by antibody OC, APP/PS1 mice; format: in vivo, APP/PS1 transgenic mice; settings: 13-month-old APP/PS1, cortex, 100 μM 300 nL, 5 d, mean ± SD
Outline: as §1

[19] = test system: Mrc1 mRNA in BV2 cells; assay: Mrc1 mRNA in BV2 cells, rt-qPCR; format: cell-based, mouse; settings: for expression of Mrc1 mRNA, TLR agonists (in words): LPS 1.0 μg/mL, Pam3CSK4 1.0 μM, Pam2CSK4 1.0 μM, zymosan A 50 μg/mL
[20] = test system: Aβ plaque; assay: Local hippocampus injection, Aβ plaque by Thioflavin S, APP/PS1 mice; format: in vivo, APP/PS1 transgenic mice; settings: 9-month-old APP/PS1, hippocampus, 100 μM 300 nL, 5 d, mean ± SD
Outline: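 APP/PS1 mice (9 or 16 months) under pentobarbital (50 mg/kg) received stereotaxic injections of test compound (100 μM, 300 nL saline, with Alexa Fluor 594) into right dorsal hippocampus (AP −2.2, ML +1.5, DV −1.9 mm) and reference into left. Meloxicam 5.0 mg/kg s.c. given pre-surgery and every 12 h for 3 days. Perfusion-fixed at 5 or 10 days, DAPI-counterstained. INJ/ADJ ratios compared between hemispheres.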

[21] = test system: caspase-3; assay: Cleaved caspase-3 in BV2 cells, Western blot; format: cell-based, mouse; settings: sAβ42, fAβ42 0.5 μM; hPAβ42 1.0 μM P2CSKn + 0.5 μM sAβ42; 12 h
[22] = test system: BV2 cells; assay: Phagocytosis of fluorescent microsphere in BV2 cells, flow cytometry; format: cell-based, mouse; settings: fAβ42 0.5 μM
[23] = test system: BV2 cells; assay: RNA-seq of BV2 cells; format: cell-based, mouse
[24] = molecular target: T1, fAβ42; assay: Dynamic light scattering, fAβ42 with P2CSKn, time-dependent; format: physicochemical
[25] = test system: TLR2, BV2 cells; assay: Phagocytosis of FITC-Aβ42 forms in TLR2-WT; format: cell-based, mouse; settings: 0.5 μM, 30 min; for uptake in TLR2-knockdown BV2 cells: TLR2-siRNA; for uptake in BV2-NC cells: null-siRNA control
[26] = molecular target: T1, fAβ42; assay: ThT fluorescence kinetics of preformed fAβ42; format: biochemical; settings: sAβ42 10 μM, 37 °C
[27] = test system: TLR2; assay: Cellular colocalization of FITC-Aβ42/RhoB-P2CSKn/TLR2, LSCM; format: cell-based, mouse; settings: RhoB-P2CSKn 1.0 μM, sFITC-Aβ42 0.5 μM, 1 h
[28] = test system: primary microglia; assay: Phagocytosis of sFITC-Aβ42 in primary microglia, flow cytometry; format: cell-based, mouse
[29] = 1.0 μM, 12 h, in the absence or presence of Aβ42 species
[30] = equimolar P2CSKn + fAβ42 (20 μM), whole sample, initial
[31] = fAβ42 only 20 μM, whole sample, 18.5 h
[32] = fAβ42 only 20 μM, whole sample, initial
[33] = fAβ42 only, supernatant, 18.5 h

Molecule: CCN(CC)CCCC(C)Nc1ccnc2cc(Cl)ccc12 (stereo not shown) [chloroquine]
- degradation of intracellular FITC-Aβ42, effect of inhibitor ([1]; chloroquine pretreatment 10 μM, 1 h): almost completely abolished
- lysosome amount and level of phagocytosis of hybrid aggregates [2]: significantly reduced

Molecule: Flagellin
- expression of Msr1 mRNA, TLR agonists (in words) [3]: failed to upregulate
- expression of Marco mRNA, TLR agonists (in words) [4]: failed to upregulate

Molecule: KLVFFn
- co-location with / reshaping of FITC-Aβ42 plaque [5]: did not occur
- oligomer alteration in fAβ42 [6]: not observed
- shift of sAβ42 particle size to single range around 100 nm [7]: did not occur

Molecule: Pam2CSK4
- protein level of NLRP3 (in words) [8]: increased
- phagocytosis of fFITC-Aβ42, treat & wash ([9]; 1.0 μM 6 h, washed, fFITC-Aβ42 0.5 μM 12 h, mean ± SD, n = 3): 43.8 ± 4.1%
- increase in phagocytosis of fFITC-Aβ42, treat & wash ([9]; versus untreated fFITC-Aβ42): about 26%
- protein level of MARCO (in words) [10]: significant increase
- phagocytosis of sFITC-Aβ42, treat & wash group ([11]; compound 1.0 μM 6 h, washed, sFITC-Aβ42 0.5 μM 12 h): 24.0 ± 2.3%
- phagocytosis of sFITC-Aβ42, normal group ([11]; sFITC-Aβ42 0.5 μM pretreated with compound 1.0 μM 30 min, 12 h): 49.3 ± 4.1%
- INJ/ADJ Iba1 [12]: 5.79 ± 1.71
- MFI180 [13]: 24286 ± 520
- count180 (cells internalized FITC-Aβ42) [13]: 89.2 ± 0.3%
- MFI180 [14]: 18911 ± 310
- co-location with / reshaping of FITC-Aβ42 plaque [5]: did not occur
- Tyndall effect of sAβ42 on addition of compound [15]: much less activity than P2CSKn
- oligomer alteration in fAβ42 [6]: not observed
- mRNA of Msr1 (in words) [3, 29]: upregulated
- expression of Msr1 mRNA, TLR agonists (in words) [3]: substantially upregulated
- protein level of MSR1 (in words) [16]: significant increase
- INJ/ADJ TS [17]: 0.85 ± 0.11
- shift of sAβ42 particle size to single range around 100 nm [7]: did not occur
- mRNA of Marco (in words) [4, 29]: upregulated
- expression of Marco mRNA, TLR agonists (in words) [4]: upregulated
- INJ/ADJ OC [18]: 1.05 ± 0.28
- expression of Mrc1 mRNA, TLR agonists (in words) [19]: significantly attenuated

Molecule: Pam2KTK4-ahx-KLVFF-nal [P2KTKn]
- Tyndall effect of sAβ42 on addition of compound [15]: didn’t facilitate that of sAβ42
- Tyndall effect of compound itself (self-aggregation) [15]: significant Tyndall effect

Molecule: Pam3CSK4
- expression of Mrc1 mRNA, TLR agonists (in words) [19]: significantly attenuated

Molecule: Pam3CSK4-ahx-KLVFF-nal [P3CSKn]
- Tyndall effect of sAβ42 on addition of compound [15]: didn’t facilitate that of sAβ42
- Tyndall effect of compound itself (self-aggregation) [15]: significant Tyndall effect

Molecule: Pam-KCKSKVFLKFK-ahx-nal [RP]
- INJ/ADJ TS [20]: 1.12 ± 1.04

Molecule: Zymosan A
- expression of Msr1 mRNA, TLR agonists (in words) [3]: substantially upregulated
- expression of Mrc1 mRNA, TLR agonists (in words) [19]: significantly attenuated

Molecule: fAβ42: pre-formed fibrillar Aβ42
- apoptosis of BV2 cells, cleaved caspase-3 [21]: significant apoptosis
- uptake of fluorescent microsphere (in words) [22]: time-dependently decreased
- phagosome-related genes, RNA-seq ([23]; fAβ42 0.5 μM, BV2, 12 h): significantly donwregulated
- –log2(FC) of Msr1, Marco and Mrc1 ([23]; fAβ42 0.5 μM, BV2, 12 h): > 1
- Tlr2, Tlr4 or Tlr5 expression ([23]; fAβ42 treatment, RNA-seq): not significantly affected
- expression of Msr1 mRNA (in words) ([3]; fAβ42 0.5 μM, after 30 min): significantly suppressed
- hydrodynamic diameter, bimodal range ([24]; equimolar P2CSKn + fAβ42 (20 μM), whole sample, 0.5 h): 40–900 nm
- hydrodynamic diameter, population 2 [24, 30]: ~700 nm
- hydrodynamic diameter, population 3 [24, 30]: ~9000 nm
- hydrodynamic diameter, population 1 [24, 31]: around 16 nm
- hydrodynamic diameter, population 2 [24, 31]: ~136 nm
- hydrodynamic diameter, population 3 (dominant) [24, 31]: ~6000 nm
- hydrodynamic diameter, population 1 [24, 32]: about 40 nm
- hydrodynamic diameter, population 2 [24, 32]: ~700 nm
- hydrodynamic diameter, population 3 [24, 32]: ~6000 nm
- hydrodynamic diameter, species 1 [24, 33]: around 107 nm
- hydrodynamic diameter, species 2 [24, 33]: ~717 nm
- hydrodynamic diameter, monomodal range ([24]; fAβ42 only, supernatant, until 4.5 h): 40–85 nm
- expression of Marco mRNA (in words) ([4]; fAβ42 0.5 μM, after 60 min): significantly suppressed
- expression of Mrc1 mRNA (in words) ([19]; fAβ42 0.5 μM, after 30 min): significantly suppressed

Molecule: fFITC-Aβ42: pre-formed fibrillar FITC-Aβ42
- degradation of intracellular FITC-Aβ42 [1]: efficiently degraded
- uptake in TLR2-knockdown BV2 cells [25]: 12.8%
- uptake in BV2-NC cells [25]: ~ 39.2%

Molecule: sAβ42: soluble Aβ42
- apoptosis of BV2 cells, cleaved caspase-3 [21]: significant apoptosis
- lag time of β-sheet formation [26]: 6.5 h
- hydrodynamic diameter, peak 1 ([7]; sAβ42 alone): around 3 nm
- hydrodynamic diameter, peak 2 ([7]; sAβ42 alone): ~12 nm

Molecule: sFITC-Aβ42: soluble FITC-labeled Aβ42
- co-localization of TLR2 with RhoB-P2CSKn and FITC-Aβ42 [27]: rarely observed
- degradation of intracellular FITC-Aβ42 [1]: efficiently degraded
- cell population with engulfed sFITC-Aβ42 ([28]; sFITC-Aβ42 0.5 μM alone, within about 360 min): ~ 40%
- intracellular accumulation of FITC-Aβ42 ([28]; sFITC-Aβ42 0.5 μM ± P2CSKn 1.0 μM): extremely low
- uptake in TLR2-knockdown BV2 cells [25]: 12.6%
- uptake in BV2-NC cells [25]: ~ 27.3%
